Consider three molecules from ChEMBL document CHEMBL3286316, “Cinnamic anilides as new mitochondrial permeability transition pore inhibitors endowed with ischemia-reperfusion injury protective effect in vivo” (J Med Chem, 2014).

A short description of series [1]: Half life in New Zealand rabbit myocardial infarction model plasma at 5 mg/kg, iv administered as bolus dose by LC/MS analysis. The format is ADME, organism-based, Oryctolagus cuniculus. Also on record: dose 5 mg/kg, route intravenous. The procedure, abridged: (§1)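 Satellite rabbits (n = 5) given the same 5 mg/kg iv bolus. Jugular blood taken into K2EDTA predose and at 5, 15, 30, 60 and 240 min post reperfusion. Plasma precipitated with ACN/H3PO4 and analysed by UPLC-MS/MS, ESI(+), MRM mode. Eight-point calibration 2.5–1000 ng/mL, LLOQ 2.5 ng/mL. Half-life by noncompartmental analysis.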

Series [2] deals with Oryctolagus cuniculus. Nature of the series: Cardioprotective effect in New Zealand rabbit ischemia/reperfusion-induced left anterior descending coronary artery ligation myocardial infarction model assessed as ratio of area at risk to infarct area at 5 mg/kg, iv administered as bolus dose 5 min prior to reperfusion (reference value: 57.3%). The format is functional, Myocardium.

The species entered for series [3] is Mus musculus. The series can be described thus: Inhibition of calcium-induced mPTP opening in C57/bl6 mouse heart mitochondria assessed as increase in calcium retention capacity at 5 uM after 2 mins by fluorimetry (reference value: 80 uM). In a few lines: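 Excised mouse hearts on a Langendorff apparatus, perfused 2 min with Krebs-type buffer, then 2 min with 5 μM compound in 0.1% DMSO or 0.1% DMSO alone. Hearts iced, mitochondria isolated, CRC measured with Calcium Green 5N and repeated CaCl2 pulses at 25 °C. Value is absolute calcium retained; n = 6 per group.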

In series [4] the test system is Rattus norvegicus. Nature of the series: Toxicity in WI(Glx/BRL/Han)IGS rat assessed as heart rate at 30 mg/kg, iv. The format is organism-based. Also on record: dose 30 mg/kg, route intravenous. Conditions: in vivo. The procedure, abridged: (§2)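 Conscious female rats implanted with telemetry, given a single iv dose up to 30 mg/kg. Heart rate, systolic, diastolic and mean blood pressure, and body temperature recorded from at least 1 h before to about 24 h after dosing.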

Series [5] addresses Voltage-gated inwardly rectifying potassium channel KCNH2 (Homo sapiens, UniProt Q12809). The series can be described thus: Displacement of [3H]-astemizole from human hERG expressed in HEK293 cells at 30 uM by liquid scintillation counting. The format is cell-based. Conditions: hek293, 30 µM.
Series [6] concerns Mus musculus. Nature of the series: Increase in calcium retention capacity in C57/bl6 mouse heart mitochondria at 15 mg/kg, iv measured after 5 mins by fluorimetry (reference value: 69.8 uM). The format is functional. In a few lines: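 Mice dosed 15 mg/kg iv in the tail vein. Hearts taken 5 min later and mitochondria isolated in sucrose/Tris/EGTA/0.1% BSA buffer. CRC measured with Calcium Green 5N under CaCl2 pulses added every minute at 25 °C until mPTP opening. Value is absolute calcium retained; vehicle DMSO, n = 16 vehicle, n = 6 treated.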

For series [7], the system named is Rattus norvegicus. The series can be described thus: Toxicity in WI(Glx/BRL/Han)IGS rat assessed as diastolic blood pressure at 30 mg/kg, iv. The class given is organism-based, Artery. Also on record: dose 30 mg/kg, route intravenous. Conditions: in vivo. In a few lines: as §2
Series [8] is filed under the species Mus musculus. Nature of the series: Inhibition of calcium-induced mPTP opening in C57/bl6 mouse liver mitochondria assessed as increase in calcium retention capacity at 0.1 to 5 uM by fluorimetry. The procedure, abridged: (§3)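 Male C57/bl6 liver mitochondria (0.5 mg/mL) in KCl/MOPS buffer with glutamate/malate, pH 7.4, containing 1 μM Calcium Green 5N. Compound added just before the start. CaCl2 pulses added every minute at 25 °C; extramitochondrial fluorescence (ex 505/em 535 nm) followed until mPTP opening. Dose series 0.1–5.0 μM, or given in combination with CsA; mean of three experiments.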

For series [9], the species on record is Mus musculus. Nature of the series: Inhibition of calcium-induced mPTP opening in C57/bl6 mouse liver mitochondria assessed as increase in calcium retention capacity in presence of cyclosporine A by fluorimetry. The procedure, abridged:
as §3

A short description of series [10]: Plasma concentration in New Zealand rabbit myocardial infarction model at 5 mg/kg, iv administered as bolus dose after 5 mins by LC/MS analysis. The class given is ADME, organism-based, Oryctolagus cuniculus. Also on record: dose 5 mg/kg, route intravenous. The procedure, abridged:
as §1

Series [11] can be described thus: Plasma concentration in New Zealand rabbit myocardial infarction model at 5 mg/kg, iv administered as bolus dose after 240 mins by LC/MS analysis. The class given is ADME, organism-based, Oryctolagus cuniculus. More on the design: dose 5 mg/kg, route intravenous. In a few lines:
as §1

The test system of series [12] is Rattus norvegicus. Nature of the series: Toxicity in WI(Glx/BRL/Han)IGS rat assessed as systolic blood pressure at 30 mg/kg, iv. The conditions noted are these: in vivo. The class given is organism-based, Artery. Also on record: dose 30 mg/kg, route intravenous. The procedure, abridged: as §2
The test system of series [13] is Rattus norvegicus. Nature of the series: Toxicity in WI(Glx/BRL/Han)IGS rat assessed as body temperature at 30 mg/kg, iv. The class given is organism-based. More on the design: dose 30 mg/kg, route intravenous. The conditions noted are these: in vivo. In a few lines: as §2
The species named for series [14] is Mus musculus. Nature of the series: Inhibition of menadione-induced mPTP opening in C57/bl6 mouse liver mitochondria assessed as reduction in mitochondrial swelling at 1 uM by spectrophotometry. The procedure, abridged: (§4)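 Male C57/bl6 liver mitochondria at 0.5 mg/mL final in KCl/MOPS/phosphate buffer with glutamate/malate, pH 7.4; compound at 1 μM added before the mitochondria. Swelling followed as the fall in A540, read every 9 s for 10 min. Inducers: CaCl2 150 μM, FCCP 50 nM, menadione 100 μM, diamide 300 μM.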

Series [15] is filed under the species Mus musculus. Nature of the series: Inhibition of diamide-induced mPTP opening in C57/bl6 mouse liver mitochondria assessed as reduction in mitochondrial swelling at 1 uM by spectrophotometry. The procedure, abridged:
as §4

The species entered for series [16] is Mus musculus. Nature of the series: Inhibition of Cacl2-induced mPTP opening in C57/bl6 mouse liver mitochondria assessed as reduction in mitochondrial swelling at 1 uM by spectrophotometry. The procedure, abridged:
as §4

Series [17] deals with Sodium-dependent noradrenaline transporter (Homo sapiens) (UniProt P23975). Nature of the series: Displacement of antagonist radioligand from human NET at 10 uM. In a few lines: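 Single 10 μM concentration tested in a receptor/enzyme diversity panel, read as displacement of a target-specific radioligand.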
The species entered for series [18] is Mus musculus. Nature of the series: Inhibition of FCCP-induced mPTP opening in C57/bl6 mouse liver mitochondria assessed as reduction in mitochondrial swelling at 1 uM by spectrophotometry. The procedure, abridged: as §4
Series [19] has as its system Oryctolagus cuniculus. Nature of the series: Cardioprotective effect in New Zealand rabbit ischemia/reperfusion-induced left anterior descending coronary artery ligation myocardial infarction model assessed as ratio of area at risk to infarct area at 10 mg/kg, iv administered as bolus dose 5 min prior to reperfusion (reference value: 57.3%). The class given is functional, Myocardium.

SMILES strings stand for the structures. The source made the active and inactive calls. No cut-off for these calls is given here.

Sequence of Sodium-dependent noradrenaline transporter (Homo sapiens) (P23975 whole entry): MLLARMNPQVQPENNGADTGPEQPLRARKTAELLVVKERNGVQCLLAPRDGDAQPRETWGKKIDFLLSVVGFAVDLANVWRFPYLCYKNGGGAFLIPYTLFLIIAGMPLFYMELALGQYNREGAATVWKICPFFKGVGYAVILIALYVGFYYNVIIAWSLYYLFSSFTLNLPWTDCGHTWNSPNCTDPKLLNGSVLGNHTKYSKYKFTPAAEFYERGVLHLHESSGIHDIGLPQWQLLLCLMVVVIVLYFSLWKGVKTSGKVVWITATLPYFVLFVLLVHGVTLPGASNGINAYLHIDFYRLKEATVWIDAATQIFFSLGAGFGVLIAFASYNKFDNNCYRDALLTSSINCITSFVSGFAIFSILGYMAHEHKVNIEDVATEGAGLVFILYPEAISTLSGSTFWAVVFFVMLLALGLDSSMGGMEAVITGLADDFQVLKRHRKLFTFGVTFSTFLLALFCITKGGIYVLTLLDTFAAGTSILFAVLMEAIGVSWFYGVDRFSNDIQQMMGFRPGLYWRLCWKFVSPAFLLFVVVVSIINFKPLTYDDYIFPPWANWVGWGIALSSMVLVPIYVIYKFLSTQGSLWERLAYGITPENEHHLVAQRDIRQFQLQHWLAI
Sequence of Voltage-gated inwardly rectifying potassium channel KCNH2 (Q12809 whole entry): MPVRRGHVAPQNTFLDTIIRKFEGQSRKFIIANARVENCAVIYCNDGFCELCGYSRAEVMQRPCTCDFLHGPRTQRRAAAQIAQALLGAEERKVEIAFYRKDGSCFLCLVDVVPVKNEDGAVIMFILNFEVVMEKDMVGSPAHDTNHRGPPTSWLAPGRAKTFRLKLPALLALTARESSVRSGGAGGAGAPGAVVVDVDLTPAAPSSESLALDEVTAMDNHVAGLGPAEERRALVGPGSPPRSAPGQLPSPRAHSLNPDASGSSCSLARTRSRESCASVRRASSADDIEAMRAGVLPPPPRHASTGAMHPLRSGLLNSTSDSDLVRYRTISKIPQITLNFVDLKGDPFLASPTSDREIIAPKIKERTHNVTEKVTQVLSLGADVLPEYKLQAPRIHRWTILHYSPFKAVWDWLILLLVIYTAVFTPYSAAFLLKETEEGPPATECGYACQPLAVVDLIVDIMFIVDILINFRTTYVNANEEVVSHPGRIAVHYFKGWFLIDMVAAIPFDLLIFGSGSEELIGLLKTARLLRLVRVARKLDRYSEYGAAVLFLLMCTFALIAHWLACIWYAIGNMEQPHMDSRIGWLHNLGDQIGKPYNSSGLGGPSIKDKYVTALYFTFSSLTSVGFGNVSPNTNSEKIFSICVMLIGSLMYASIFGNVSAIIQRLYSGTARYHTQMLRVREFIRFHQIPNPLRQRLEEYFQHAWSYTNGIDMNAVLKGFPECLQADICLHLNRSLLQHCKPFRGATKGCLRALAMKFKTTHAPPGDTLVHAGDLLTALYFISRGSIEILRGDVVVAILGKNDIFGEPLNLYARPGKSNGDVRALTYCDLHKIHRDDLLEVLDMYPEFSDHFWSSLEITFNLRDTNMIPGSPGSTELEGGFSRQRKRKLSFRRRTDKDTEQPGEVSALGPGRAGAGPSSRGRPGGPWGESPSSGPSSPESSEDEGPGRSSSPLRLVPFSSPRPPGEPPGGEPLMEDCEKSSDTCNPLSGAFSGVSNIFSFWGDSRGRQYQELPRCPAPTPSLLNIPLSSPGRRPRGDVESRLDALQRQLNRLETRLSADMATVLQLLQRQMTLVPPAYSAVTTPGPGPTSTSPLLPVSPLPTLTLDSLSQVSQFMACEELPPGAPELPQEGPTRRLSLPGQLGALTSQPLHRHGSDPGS

In [1], `O=C(/C=C/c1ccc(F)c(O)c1)Nc1cccc2ccccc12` gave a half-life of 30 min. Also, the Activity was 30.9% in the series with Oryctolagus cuniculus [2]; “Non-toxic” in the series with Rattus norvegicus [4]; “Not Active” in [5]; 108.4 µM in the series on Mus musculus [6]; “Non-toxic” with Rattus norvegicus [7]; “Non-toxic” in the series with Rattus norvegicus [12]. Also, the Activity result in the series on Rattus norvegicus [13] is “Non-toxic”. For the same molecule, the INH in the series listed under Mus musculus [3] was determined as 125 µM. The inhibition entry in the series filed under Mus musculus [8] is “Dose-dependent effect”. Further, the inhibition result in the series filed under Mus musculus [9] is “Active”. In series [10], the concentration at 5 min was determined as 4.8 µM. This molecule had a concentration at 4 h in series [11] of 0.02 µM.
On to `COc1ccc(/C=C/C(=O)Nc2cccc(Cl)c2)cc1O`, for which the inhibition result in the series filed under Mus musculus [14], in the series listed under Mus musculus [15], in the series filed under Mus musculus [16] and in the series filed under Mus musculus [18] was “Active” throughout. In series [17], this molecule had an inhibition of more than 50%.
`C/C=C/C[C@@H](C)[C@@H](O)[C@H]1C(=O)N[C@@H](CC)C(=O)N(C)CC(=O)N(C)[C@@H](CC(C)C)C(=O)N[C@@H](C(C)C)C(=O)N(C)[C@@H](CC(C)C)C(=O)N[C@@H](C)C(=O)N[C@H](C)C(=O)N(C)[C@@H](CC(C)C)C(=O)N(C)[C@@H](CC(C)C)C(=O)N(C)[C@@H](C(C)C)C(=O)N1C` [CYCLOSPORINE]: the Activity in the series with Oryctolagus cuniculus [19] is recorded as 32.6%.

What is called half-life is the time in which the quantity being followed falls by half. The low end stands for fast loss, the high end for slow loss. One may read the inhibition as the percentage by which the read-out fell short of the control.
